In brackets after ≈: the same amount, converted by molar mass.
Experiments:
Vero = test: Cytotoxicity against african green monkey Vero cells; type: cell-based, Chlorocebus sabaeus; details: Chlorocebus sabaeus, Vero; read-out: IC50
[1] = Half life in Sprague-Dawley rat at 20 mg/kg, po; type: ADME, organism-based; parameters: dose 20 mg/kg, route oral; details: in vivo
[2] = Solubility in simulated gastric fluid at pH 1.5 by HPLC method; type: physicochemical
Method in brief: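 Compound at 200 μM final in 2% DMSO in simulated gastric fluid, shaken 24 h at room temperature; HPLC-photodiode array detection at 230 nm; duplicate means.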

[3] = Elimination half life in Sprague-Dawley rat at 5 mg/kg, iv; type: ADME, organism-based; parameters: dose 5 mg/kg, route intravenous; details: in vivo, read-out: beta t1/2 (converted)
Method in brief: (§1)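 Male Sprague-Dawley rats (n = 3), single 5 mg/kg iv dose as solution in PEG300/DMSO 50:50; plasma sampled 0.083–24 h, LC-MS bioanalysis; noncompartmental analysis, means.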

[4] = Permeability across basolateral to apical side in human Caco2 cells incubated for 1 hr at 37 degC by HPLC-MS/MS method; type: ADME, cell-based; details: Caco-2
[5] = tested on: Mycobacterium tuberculosis; test: Antitubercular activity against non-replicating Mycobacterium tuberculosis H37Rv incubated for 10 days by LORA method; type: functional; details: 240 h
Method in brief: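 H37Rv carrying pFCA-luxAB was adapted to low oxygen by gradual self-depletion in a sealed, slowly stirred flask. It was then exposed to compounds for 10 days under anaerobic conditions. Cultures recovered for 28 h in ambient oxygen before n-decanal substrate was added and luminescence read. MIC was the lowest concentration giving a 90% reduction in luminescence versus untreated controls.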

[6] = tested on: Mycobacterium tuberculosis; test: Antitubercular activity against Mycobacterium tuberculosis Erdman ATCC 35801 infected in C57BL/6 mouse assessed as viable bacterial load in spleen at 200 mg/kg/day through gavage 5 days per week for 4 weeks starting on 10th day post-infection (reference value: 4.79 +/- 0.21 log10CFU/spleen); type: functional
[7] = Clearance in Sprague-Dawley rat at 5 mg/kg, iv; type: ADME, organism-based; parameters: dose 5 mg/kg, route intravenous; details: in vivo; method in brief: as §1
[8] = Efflux ratio in human Caco2 cells incubated for 1 hr at 37 degC by HPLC-MS/MS method; type: ADME, cell-based; details: Caco-2
[9] = Tmax in C57BL/6 mouse at 40 mg/kg, po formulated in 20% DMSODMSO, 20% PEG400, 60% (30% HP-beta-CD in water); type: ADME, organism-based; parameters: dose 40 mg/kg, route oral; details: in vivo
Method in brief: (§2)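 Female C57BL/6 mice, single 40 mg/kg oral gavage; three mice per time point; plasma at 30 min to 24 h, LC-MS; noncompartmental parameters reported as means.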

Salmonella typhimurium [10] = test: Toxicity in Salmonella typhimurium TA100 assessed as compound level per well causing cytotoxicity at 0.25 to 240 ug/well in presence of rat liver S9 fraction; type: organism-based; details: salmonella enterica subsp. enterica serovar typhimurium
Method in brief: (§3)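 MicroAmes: strains preincubated with or without Aroclor-induced rat liver S9, duplicate wells, six concentrations 0.25–250 μg equivalents/well; DMSO vehicle, 4-nitroquinoline-N-oxide (−S9) and 2-aminoanthracene (+S9) positive controls; revertant colonies counted; cytotoxicity noted as reduced revertants or background lawn; precipitation recorded.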

[11] = AUC (0 to infinity) in C57BL/6 mouse at 40 mg/kg, po formulated in 20% DMSODMSO, 20% PEG400, 60% (30% HP-beta-CD in water); type: ADME, organism-based; parameters: dose 40 mg/kg, route oral, time infinity; details: plasma
[12] = tested on: Mycobacterium tuberculosis; test: Antitubercular activity against Mycobacterium tuberculosis Erdman ATCC 35801 infected in C57BL/6 mouse assessed as viable bacterial load in lung at 200 mg/kg twice daily through gavage 5 days per week for 4 weeks starting on 10th day post-infection (reference value: 6.49 +/- 0.10 log10CFU/lung); type: functional
[13] = AUC (0 to infinity) in C57BL/6 mouse at 40 mg/kg, po formulated in 0.1% SLS; type: ADME, organism-based; parameters: time infinity, dose 40 mg/kg, route oral; details: plasma
[14] = Oral bioavailability in Sprague-Dawley rat at 20 mg/kg; type: ADME, organism-based; details: in vivo
[15] = Solubility in simulated intestinal fluid at pH 7.6 by HPLC method; type: physicochemical
Method in brief: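 Simulated intestinal fluid medium; each analogue 200 μM final in 2% DMSO, shaken 24 h at room temperature, then HPLC with photodiode array read at 230 nm; duplicate, means given.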

[16] = Volume of distribution in Sprague-Dawley rat at 5 mg/kg, iv; type: ADME, organism-based; parameters: dose 5 mg/kg, route intravenous; details: in vivo; method in brief: as §1
[17] = tested on: Mycobacterium tuberculosis; test: Antitubercular activity against Mycobacterium tuberculosis H37Rv incubated at 37 degC for 7 days by microplate alamar blue assay; type: functional; details: Mycobacterium tuberculosis, H37Rv, 168 h
Method in brief: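 Mtb H37Rv was grown in 7H9 broth with glycerol, Casitone, 10% OADC and 0.05% Tween 80 to OD600 0.4. Compounds were 2-fold serially diluted from DMSO stocks in 7H9, and wells were inoculated at 2 × 10⁵ CFU/mL. After 7 days at 37 °C, Alamar Blue was added and read after a further 24 h. MIC was the lowest concentration preventing the blue-to-pink change.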

Salmonella typhimurium [18] = test: Mutagenicity in Salmonella typhimurium TA98 assessed as mean revertant colonies at 0.25 to 240 ug/well in presence of rat liver S9 fraction; type: toxicity, organism-based; details: salmonella enterica subsp. enterica serovar typhimurium; method in brief: as §3
[19] = Half life in C57BL/6 mouse at 40 mg/kg, po formulated in 0.1% SLS; type: ADME, organism-based; parameters: dose 40 mg/kg, route oral; details: in vivo; method in brief: as §2
[20] = Distribution coefficient, log D of the compound between n-octanol and PBS buffer at pH 7.4 incubated for 1 hr by shake flask method; type: physicochemical
Method in brief: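 Partition between n-octanol and PBS pH 7.4 after 1 h shaking at room temperature; phases analysed by HPLC with photodiode detection; logD = log10 of organic/aqueous amount.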

[21] = Metabolic stability in human liver microsomes assessed as parent compound remaining at 1 uM incubated for 1 hr by HPLC-MS/MS method; type: ADME, Microsome; details: read-out: Stability
Method in brief: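 Pooled mixed-gender human liver microsomes (0.3 mg/mL protein), 1 μM compound with NADP-regenerating system in phosphate buffer pH 7.4, 1 h at 37 °C; parent measured at start and end by HPLC-MS/MS; duplicate means.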

[22] = tested on: Mycobacterium tuberculosis; test: Antitubercular activity against Mycobacterium tuberculosis H37Rv incubated at 37 degC for 14 days in presence of 40% human serum by microplate alamar blue assay; type: functional; details: 336 h
Method in brief: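 This is the MABA run in 7H9 broth containing 40% human serum. Compounds were 2-fold serially diluted, and wells were inoculated with H37Rv at 2 × 10⁵ CFU/mL. Incubation was at 37 °C for 14 days, then Alamar Blue was added. MIC was the lowest concentration preventing the blue-to-pink colour change.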

[23] = AUC (0 to infinity) in Sprague-Dawley rat at 20 mg/kg, po; type: ADME, organism-based; parameters: time infinity, dose 20 mg/kg, route oral; details: plasma
[24] = Cmax in Sprague-Dawley rat at 20 mg/kg, po; type: ADME, organism-based; parameters: dose 20 mg/kg, route oral; details: in vivo
[25] = Permeability across apical to basolateral side in human Caco2 cells incubated for 1 hr at 37 degC by HPLC-MS/MS method; type: ADME, cell-based; details: Caco-2
Method in brief: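 TC7 (Caco-2 subclone) monolayer; 10 μM compound in 1% DMSO in HBSS-MES pH 6.5 on apical donor side, basolateral receiver pH 7.4; shaken 1 h at 37 °C; receiver sampled, HPLC-MS/MS; duplicate means.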

[26] = Cmax in C57BL/6 mouse at 40 mg/kg, po formulated in 0.1% SLS; type: ADME, organism-based; parameters: dose 40 mg/kg, route oral; details: in vivo; method in brief: as §2
[27] = AUC (0 to infinity) in Sprague-Dawley rat at 5 mg/kg, iv; type: ADME, organism-based; parameters: time infinity, dose 5 mg/kg, route intravenous; details: plasma

O=C1C2=Nc3ccccc3CN2c2ccc(Cl)cc21
IC50 (Vero): 40 µg/mL (≈ 149 µM)
half-life [1]: 3.33 h
solubility [2]: 79.2 µM (≈ 21.3 µg/mL)
half-life [3]: 1.42 h
Papp B→A at 1 h [4]: 20.8 ×10⁻⁶ cm/s
MIC90 [5]: 24 µg/mL (≈ 89.3 µM)
log10cfu [6]: 4.85
clearance [7]: 92.8 mL/min/kg
efflux ratio at 1 h [8]: > 1
Tmax [9]: 1.5 h
Activity (Salmonella typhimurium [10]): >= 2.5 ug
AUC(0-inf) [11]: 968 ng·h/mL
log10cfu [12]: 6.64
AUC(0-inf) [13]: 1400 ng·h/mL
bioavailability [14]: 8%
solubility [15]: 19.3 µM (≈ 5.19 µg/mL)
Vd [16]: 11.7 L/kg
MIC [17]: 0.125 µg/mL (≈ 0.465 µM)
Activity (Salmonella typhimurium [18]): Non-toxic
half-life [19]: 3.08 h
logD at 1 h [20]: 3.37
remaining at 1 h, 1 µM [21]: 53%
MIC [22]: 0.125 µg/mL
AUC(0-inf) [23]: 300 ng·h/mL
Cmax [24]: 50 ng/mL
Papp A→B at 1 h [25]: 60.8 ×10⁻⁶ cm/s
Cmax [26]: 197 ng/mL
AUC(0-inf) [27]: 930 ng·h/mL
